Reference: ChEMBL document CHEMBL4130370, “Discovery of 5,6-diaryl-1,2,4-triazines hybrids as potential apoptosis inducers” (Eur J Med Chem, 2017)

How the values were obtained:
Assay type in all cases: functional, cell-based
MGC-803 = test: Antiproliferative activity against human MGC803 cells after 48 hrs by MTT assay; details: MGC-803, 48 h
Procedure, shortened: (§1)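 Cells exposed to compounds for 48 h, then read by MTT. IC50 is the concentration giving 50% inhibition of tumour cell proliferation, taken from dose-response curves. Values are means±SD of three independent experiments. 5-FU was the reference drug.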

ECa-109 cell line = test: Antiproliferative activity against human EC109 cells after 48 hrs by MTT assay; details: ECa-109, 48 h; procedure, shortened: as §1
PC-3 = test: Antiproliferative activity against human PC3 cells after 48 hrs by MTT assay; details: PC-3, 48 h; procedure, shortened: as §1

Structure (SMILES)	IC50 (MGC-803) [µM]	IC50 (ECa-109 cell line) [µM]	IC50 (PC-3) [µM]
CC(=O)CSc1nnc(-c2ccccc2)c(-c2ccccc2)n1	> 100	> 100	> 100
COc1ccc(Cn2cc(CSc3nnc(-c4ccccc4)c(-c4ccccc4)n3)nn2)cc1	22.7	28.4	27.5
O=c1ccc2ccc(OCCCn3cc(CSc4nnc(-c5ccccc5)c(-c5ccccc5)n4)nn3)cc2o1	> 100	> 100	92.3
Brc1ccc(Cn2cc(CSc3nnc(-c4ccccc4)c(-c4ccccc4)n3)nn2)cc1	> 100	> 100	22
O=c1[nH]cc(F)c(=O)[nH]1 [FLUOROURACIL]	9.79	56.2	12.9
Clc1ccc(Cn2cc(CSc3nnc(-c4ccccc4)c(-c4ccccc4)n3)nn2)cc1	13.2	24.2	14.7
c1ccc(-c2nnc(SCc3cn(Cc4ccc5ccccc5c4)nn3)nc2-c2ccccc2)cc1	> 100	> 100	> 100
NS(=O)(=O)c1ccc(-n2cc(CSc3nnc(-c4ccccc4)c(-c4ccccc4)n3)nn2)cc1	> 100	> 100	> 100
